ChEMBL document CHEMBL4831479, “Discovery of Novel Thiophene-arylamide Derivatives as DprE1 Inhibitors with Potent Antimycobacterial Activities” (J Med Chem, 2021)
Values after ≈ are worked out from the molar mass of the structure shown.

Legend:
Type in all cases: functional
Settings in all cases: variant bovis BCG, 168 h, time 7 day
[1] = test system: Mycobacterium tuberculosis; assay: Antibacterial activity against Mycobacterium bovis BCG transfected with pMV261:Mt-dprE1 assessed as bacterial growth inhibition incubated for 7 days by resazurin assay
Procedure, shortened: (§1)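 M. bovis BCG Pasteur carrying pMV261 (constitutive expression) with Mt-dprE1, Mt-dprE2 or empty vector; MIC after 7 days' exposure to compound, viability read as endogenous reductase conversion of resazurin to resorufin. INH used as control.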

[2] = test system: Mycobacterium tuberculosis; assay: Antibacterial activity against Mycobacterium bovis BCG transfected with pMV261:Mt-dprE2 assessed as bacterial growth inhibition incubated for 7 days by resazurin assay; procedure, shortened: as §1
[3] = test system: Mycobacterium tuberculosis; assay: Antibacterial activity against wild type Mycobacterium bovis BCG assessed as bacterial growth inhibition incubated for 7 days by resazurin assay; procedure, shortened: as §1

**Q.** For `COC(=O)NC(=O)c1ccsc1NC(=O)c1ccc(C(=O)N2CCCCC2)c(F)c1`, which MIC [1] is on record?
**A.** > 1.98 µg/mL

**Q.** What about the MIC [2] of the same compound?
**A.** 0.25 µg/mL (≈ 0.577 µM)

**Q.** For `O=C(Nc1sccc1C(=O)Nc1nccc(C(F)(F)F)n1)c1ccc(C(=O)N2CCCCC2)cc1`, which MIC [1] is on record?
**A.** 12.8 µg/mL (≈ 25.4 µM)

**Q.** And the MIC [2]?
**A.** 1.6 µg/mL (≈ 3.18 µM)

**Q.** What about the MIC [3] of the same compound?
**A.** 1.6 µg/mL (≈ 3.18 µM)

**Q.** With `CCOC(=O)NC(=O)c1ccsc1NC(=O)c1ccc(C(=O)N2CCCCC2)cc1` as the compound, how does the MIC [1] read?
**A.** > 1.28 µg/mL

**Q.** And the MIC [2]?
**A.** 0.32 µg/mL (≈ 0.745 µM)

**Q.** What about the MIC [3] of the same compound?
**A.** 0.32 µg/mL (≈ 0.745 µM)

**Q.** Which results are given for `COC(=O)NC(=O)c1ccsc1NC(=O)c1ccc(C(=O)N2CCCCC2)cc1`?
**A.** MIC [1]: 12.2 µg/mL (≈ 29.3 µM); MIC [2]: 1.52 µg/mL (≈ 3.66 µM); MIC [3]: 0.76 µg/mL (≈ 1.83 µM)

**Q.** How did the MIC [1] turn out when `CCOC(=O)NC(=O)c1ccsc1NC(=O)c1ccc(C(=O)N2CCCCC2)c(F)c1` was run?
**A.** > 0.51 µg/mL

**Q.** And the MIC [3]?
**A.** 0.064 µg/mL (≈ 0.143 µM)

**Q.** Which results are given for `CCOC(=O)NC(=O)c1ccsc1NC(=O)c1ccc(C(=O)N2CCCCC2)s1`?
**A.** MIC [1]: 8.96 µg/mL (≈ 20.6 µM); MIC [2]: 0.56 µg/mL (≈ 1.29 µM); MIC [3]: 0.28 µg/mL (≈ 0.643 µM)

**Q.** With `CCOC(=O)NC(=O)c1ccsc1NC(=O)c1nc2ccccc2s1` as the compound, how does the MIC [1] read?
**A.** 15.4 µg/mL (≈ 40.9 µM)
